Here are results for five compounds from paper PMC7174984 (Bioconjugate chemistry, 2020).

Like-named read-outs stand apart in the source and are kept apart here.

Data set [1] can be described thus: Pharmacokinetics, clearance and urinary excretion. The class given is in vivo, CD-1 mice. Particulars: 25 nmol iv. In a few lines: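 Healthy CD-1 mice (25 g) dosed iv with 25 nmol test compound in saline with 10% BSA. Blood taken at 0, 10, 30, 60, 120, 180, 240 and 300 min, spun 3000 rpm for 20 min; plasma fluorescence read by NIR imaging. For excretion, male mice had the penis ligated before dosing and were killed at 4 h; urine fluorescence read by spectrophotometer.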

Data set [2] deals with T1, HSA (Homo sapiens, UniProt P02768). The data set can be described thus: UV-vis/fluorescence spectroscopy of dye interaction with albumin. The class given is binding. The following applies: for formation of noncovalent adduct with albumin: UV absorbance maximum shift on mixing with HSA or serum.
T1 sequence (P02768 25-609): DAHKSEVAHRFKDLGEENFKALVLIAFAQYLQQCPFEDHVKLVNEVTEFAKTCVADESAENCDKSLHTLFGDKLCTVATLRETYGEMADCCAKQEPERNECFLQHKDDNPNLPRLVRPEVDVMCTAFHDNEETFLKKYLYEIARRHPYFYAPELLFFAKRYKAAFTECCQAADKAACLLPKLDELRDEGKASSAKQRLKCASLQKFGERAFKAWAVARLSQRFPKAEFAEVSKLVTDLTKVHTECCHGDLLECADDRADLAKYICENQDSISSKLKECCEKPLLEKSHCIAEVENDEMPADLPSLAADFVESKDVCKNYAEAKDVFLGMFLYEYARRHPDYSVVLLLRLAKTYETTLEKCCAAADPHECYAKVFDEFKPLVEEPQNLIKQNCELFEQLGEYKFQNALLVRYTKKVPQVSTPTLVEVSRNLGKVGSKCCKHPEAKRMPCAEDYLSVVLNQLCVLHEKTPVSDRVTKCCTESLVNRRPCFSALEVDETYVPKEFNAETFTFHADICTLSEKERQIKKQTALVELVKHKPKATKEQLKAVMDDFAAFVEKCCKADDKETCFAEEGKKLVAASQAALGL
The subject of data set [3] is OATP1B3. The following applies: ARCePE prostate cancer xenograft; cited from earlier work.
Data set [4] concerns MDA-MB-231 cells. Put plainly: Cellular uptake of dyes, blocking experiment. Particulars: for effect of BSA added to SFM on cellular uptake: BSA only in the media, FACS; for effect of serum on cellular uptake: media with 10% FBS versus serum free media; for effect of BSP on cellular uptake in SFM: 250 μM BSP. Format: cell-based, Human. In a few lines: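 MDA-MB-231 cells (50,000) seeded in serum medium overnight, then starved 4 h in serum-free medium. Groups: no serum (reference), 10% FBS, and 250 μM BSP preblock for 5 min with or without serum. Test compound added for 30 min, then washed. Read by confocal (670 nm excitation) or by FACS after enzyme-free detachment (633 nm excitation, 750/45 emission). Separate arms used DMOG 24 h beforehand for hypoxia, or BSA alone in medium.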

A short description of data set [5]: Biodistribution in resected tumors and organs at 48 h post-injection. Format: in vivo, C57Bl/6 mice. Particulars: 25 nmol iv, tumors and organs resected 48 h post-injection. In a few lines: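 Tumor-bearing C57Bl/6 mice (subcutaneous E0771) anesthetized with ketamine (100 mg/kg) and xylazine (10 mg/kg), abdomen opened by midline incision; 25 nmol test compound in 10% BSA given iv. Imaged at 48 h with intraoperative NIR system (760 nm excitation, 4 mW/cm²; 800 nm emission). ROI signal/background ratio over organs or tumor; at least 3 animals; one-way ANOVA with Tukey test; mean ± s.d.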

In data set [6] the test system is subcutaneous triple negative breast tumors (E0771). Format: in vivo, C57Bl/6 mice. Particulars: 25 nmol iv. In a few lines: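 Female C57Bl/6 mice, 6 wk old (20−30 g), inoculated subcutaneously in left flank with 5 × 10⁶ E0771 cells in PBS. 25 nmol test compound in 10% BSA given iv; NIR imaging (760 nm excitation, 4 mW/cm²) at 0.5, 1, 2, 4, 24 and 48 h. TBR = tumor fluorescence over nearby healthy tissue; at least 3 animals per time point; mean ± s.d.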

The subject of data set [7] is MDA-MB-231 cells. The data set can be described thus: BSA-FITC and dye colocalization by confocal microscopy. Format: cell-based, Human. The gist of the method:
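50,000 MDA-MB-231 cells (grown in DMEM/10% FBS, 37 °C, 5% CO₂) incubated with test dye (10 μM) and equimolar BSA-FITC, either mixed just before use, preincubated 24 h, or added with BSA-FITC whose Cys34 was blocked by 24 h 6-maleimidohexanoic acid pretreatment. Cells then washed twice with PBS and imaged confocally (NIR: 670 nm excitation, 716−789 nm; FITC: 490 nm excitation, 500−589 nm). Pearson coefficient computed.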

Data set [8] relates to OATP1B3. The following applies: PC-3 prostate cancer xenograft; cited from earlier work.
The test system of another data set is HepG2 cells. The data set can be described thus: Cellular uptake of dyes into HepG2 liver cancer cells. The class given is cell-based. Particulars: compared with MDA-MB-231 data. In a few lines:
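HepG2 cells kept in DMEM with 10% FBS at 37 °C and 5% CO₂, passaged at 70% confluency. Live-cell dye uptake imaged by confocal microscopy with a 20×/0.75 water objective; NIR excitation at 670 nm, detection at 716−789 nm.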

Data set [9] concerns the target T1, HSA. Particulars: absorption maxima red-shifted in presence of albumin; cited from earlier work.
In the next data set the test system is albumin. Particulars: cited from earlier work.

With `CC1(C)C(/C=C/C2=C(Cl)C(=C/C=C3\N(CCCCCC(=O)O)c4ccccc4C3(C)C)/CCC2)=[N+](CCCCCC(=O)O)c2ccccc21` [1-Cl], the urinary excretion entry in data set [1] (CD-1 mice) is “Insignificant urinary excretion”. Besides, in data set [1] (healthy CD-1 mice, plasma fluorescence up to 5 h), the “blood plasma (fluorescence) elimination half-life” value worked out at 3.253 h. For the same compound, the “formation of noncovalent adduct with albumin” value (shortened to “formation”) on HSA [2] is listed as “form a non-covalent adduct with albumin”. For the same compound, at HSA [2] (up to 50 equiv BSP, either order of addition), the “displacement of dye from albumin by BSP” value is recorded as “not displaced from albumin by BSP”. The entries for the “reduction of tumor uptake on OATP1B3 knockdown” value with OATP1B3 [3] and in the data set on OATP1B3 [8] were ~ 25% and “approximately 40%”, respectively. For the same compound, the “effect of BSA added to SFM on cellular uptake” value (“effect of BSA added to SFM” for short) with MDA-MB-231 cells [4] was “almost identical to those in serum”. Further, the “effect of serum on cellular uptake” value with MDA-MB-231 cells [4] was “suppressed”. For the same compound, in the data set on MDA-MB-231 cells [4] (serum free media, 250 μM BSP preblock, dye 20 μM, FACS quantitation), the “decrease of uptake by BSP” value is on record as 40−50%. In data set [5], the “persistence in body at 48 h (biodistribution)” value is reported as “persisted”. Besides, the “time post-injection at which high contrast was observed” value in data set [6] is reported as 48 h. In addition, the “maximum TBR” value in data set [6] (48 h post-injection) amounted to 3.5. The “tumor accumulation and persistence” value in data set [6] (up to 48 h) is “high tumor accumulation and prolonged retention”. Moreover, the “Pearson coefficient of colocalization” value in the data set on MDA-MB-231 cells [7] (1-Cl preincubated with Cys34-blocked BSA-FITC) was found to be 0.56. Also, the “Pearson coefficient of colocalization with BSA-FITC” value in the data set on MDA-MB-231 cells [7] (dye 10 μM and ~1 equiv BSA-FITC, noncovalent adduct) was 0.65. Further, in the data set on HepG2 cells, the “uptake into HepG2 cells, trend” value is “followed the same trends”.

Turning to `CC1(C)C(=CC=C2CCCC(C=CC3=[N+](CCCCS(=O)(=O)[O-])c4ccccc4C3(C)C)=C2Cl)N(CCCCS(=O)(=O)[O-])c2ccccc21.[Na+]` [2-Cl], the “formation” value at HSA [2] was “appear to form noncovalent adducts”. In the data set with MDA-MB-231 cells [4] (serum free media), the “effect of BSP on cellular uptake in SFM” value is “suppressed”. Also, in the data set with MDA-MB-231 cells [4], the “effect of BSA added to SFM” value is on record as “suppressed” and the “effect of serum on cellular uptake” value is on record as “suppressed”.

As for `CCCN1C(=CC=C2CCCC(C=CC3=[N+](CCC)c4ccccc4C3(C)C)=C2Cl)C(C)(C)c2ccccc21.[I-]` [4-Cl], the “formation” value on HSA [9] is recorded as “implying noncovalent complexation”.

As to `O=C1OC(c2ccc(O)c(S(=O)(=O)O)c2)(c2ccc(O)c(S(=O)(=O)O)c2)c2c(Br)c(Br)c(Br)c(Br)c21` [BSP, Bromosulfophthalein], the “fraction bound to albumin” value with albumin (after iv injection) was “more than 99%”. In the data set on albumin (equimolar concentrations of BSP and albumin), the “unbound BSP” value is “less than 0.1%”.

As for `CC1(C)C(/C=C/C=C/C=C/C=C2\N(CCCCS(=O)(=O)[O-])c3ccc4ccccc4c3C2(C)C)=[N+](CCCCS(=O)(=O)[O-])c2ccc3ccccc3c21.[Na+]` [ICG], on HSA [2], the “formation” value is given as “appear to form noncovalent adducts”. Moreover, the “effect of BSP on cellular uptake in SFM” value with MDA-MB-231 cells [4] (serum free media) is “suppressed”. In the data set on MDA-MB-231 cells [4], the “effect of BSA added to SFM” value was “suppressed” and the “effect of serum on cellular uptake” value was “suppressed”.
